Measured values published in ChEMBL document CHEMBL1142454, “Synthesis and evaluation of novel 4-amino-4,6-androstadiene-3,17-dione: an analog of formestane” (2008).

How the values were obtained:
Design in all cases: scale not given: the % may be the effect or the level left
RPMI-8226 = test: Antitumor activity against human RPMI 8226 cells assessed as reduction of cell growth at 10 uM after 48 hrs by SRB assay; type: functional
In short: (§1)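 NCI 60-cell-line primary screen, single dose 10^-5 M (final). Cells grown in RPMI 1640 with 5% FBS and 2 mM L-glutamine, seeded at 5000–40,000 cells/well and preincubated 24 h at 37 °C, 5% CO2. Compound is dissolved in DMSO, diluted in medium with gentamicin, and exposed 48 h. Cells are fixed with 10% TCA (final) and stained with 0.4% SRB; absorbance is read at 515 nm. Readout is growth percentage.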

NCI-H226 = test: Antitumor activity against human NCI-H226 cells assessed as reduction of cell growth at 10 uM after 48 hrs by SRB assay; type: functional; in short: as §1
SF-268 = test: Antitumor activity against human SF-268 cells assessed as reduction of cell growth at 10 uM after 48 hrs by SRB assay; type: functional; in short: as §1
T47D = test: Antitumor activity against human T47D cells assessed as reduction of cell growth at 10 uM after 48 hrs by SRB assay; type: functional
In short: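 NCI-60 one-dose primary screen at 10^-5 M final. Cells grown in RPMI 1640 with 5% FBS and 2 mM L-glutamine, plated at 5000–40,000 cells/well and preincubated 24 h at 37 °C, 5% CO2. Drug stocks in DMSO, diluted in medium with gentamicin. Exposure 48 h, then fixed in situ with TCA (10% final) for 60 min at 4 °C. Stained with 0.4% SRB in 1% acetic acid, bound dye solubilized in 10 mM trizma base, absorbance read at 515 nm. Reported as mean growth percent; negative values indicate cell kill.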

SK-MEL-28 = test: Antitumor activity against human SK-MEL-28 cells assessed as reduction of cell growth at 10 uM after 48 hrs by SRB assay; type: functional; in short: as §1
SF-295 = test: Antitumor activity against human SF-295 cells assessed as reduction of cell growth at 10 uM after 48 hrs by SRB assay; type: functional; in short: as §1
CAKI-1 = test: Antitumor activity against human Caki-1 cells assessed as reduction of cell growth at 10 uM after 48 hrs by SRB assay; type: functional; in short: as §1
OVCAR-5 = test: Antitumor activity against human OVCAR5 cells assessed as reduction of cell growth at 10 uM after 48 hrs by SRB assay; type: functional; in short: as §1
HCT-15 = test: Antitumor activity against human HCT-15 cells assessed as reduction of cell growth at 10 uM after 48 hrs by SRB assay; type: functional; in short: as §1
BT-549 = test: Antitumor activity against human BT-549 cells assessed as reduction of cell growth at 10 uM after 48 hrs by SRB assay; type: functional; in short: as §1
ACHN = test: Antitumor activity against human ACHN cells assessed as reduction of cell growth at 10 uM after 48 hrs by SRB assay; type: functional; in short: as §1
[1] = Antitumor activity against human 786-O cells assessed as reduction of cell growth at 10 uM after 48 hrs by SRB assay; type: functional, 786-0; in short: as §1
OVCAR-3 = test: Antitumor activity against human OVCAR-3 cells assessed as reduction of cell growth at 10 uM after 48 hrs by SRB assay; type: functional; in short: as §1
SK-MEL-2 = test: Antitumor activity against human SK-MEL-2 cells assessed as reduction of cell growth at 10 uM after 48 hrs by SRB assay; type: functional; in short: as §1
SF-539 = test: Antitumor activity against human SF-539 cells assessed as reduction of cell growth at 10 uM after 48 hrs by SRB assay; type: functional; in short: as §1
NCI-H322M = test: Antitumor activity against human NCI-H322M cells assessed as reduction of cell growth at 10 uM after 48 hrs by SRB assay; type: functional; in short: as §1
SNB-75 = test: Antitumor activity against human SNB75 cells assessed as reduction of cell growth at 10 uM after 48 hrs by SRB assay; type: functional; in short: as §1
HL-60(TB) = test: Antitumor activity against human HL-60(TB) cells assessed as reduction of cell growth at 10 uM after 48 hrs by SRB assay; type: functional; in short: as §1
HT-29 = test: Antitumor activity against human HT-29 cells assessed as reduction of cell growth at 10 uM after 48 hrs by SRB assay; type: functional; in short: as §1
SK-OV-3 = test: Antitumor activity against human SKOV3 cells assessed as reduction of cell growth at 10 uM after 48 hrs by SRB assay; type: functional; in short: as §1
MDA-MB-435 = test: Antitumor activity against human MDA-MB-435 cells assessed as reduction of cell growth at 10 uM after 48 hrs by SRB assay; type: functional; in short: as §1

Structure (SMILES)	Activity (NCI-H226)	Activity (SF-268)	Activity (T47D)	Activity (SK-MEL-28)	Activity (SF-295)	Activity (CAKI-1)	Activity (OVCAR-5)	Activity (HCT-15)	Activity (BT-549)	Activity (ACHN)	Activity [1]	Activity (OVCAR-3)	Activity (SK-MEL-2)	Activity (SF-539)	Activity (NCI-H322M)	Activity (SNB-75)	Activity (HL-60(TB))	Activity (HT-29)	Activity (SK-OV-3)	Activity (MDA-MB-435)	further results
C[C@]12CCC(=O)C(Oc3ccccc3)=C1CC[C@@H]1[C@@H]2CC[C@]2(C)C(=O)CC[C@@H]12	96.55%	113.44%	116.7%	119.81%	124.31%	112.48%	97.47%	94.74%	110.1%	105.72%	100.78%	121.39%	82.37%	106.75%	106.72%	91.11%	105.95%	100.27%	117.4%	113.61%	Activity (RPMI-8226): 87.07%
CCOC1=C2CC[C@@H]3[C@H](CC[C@]4(C)C(=O)CC[C@@H]34)[C@@]2(C)CCC1=O	98.58%	128.3%	117.94%	135.2%	114%	115.2%	101.66%	110.45%	93.87%	105.1%	103.4%	128.63%	94.48%	111.3%	95.97%	79.71%	112.2%	98.16%	111.3%	104.79%	–
C[C@]12CC[C@H]3[C@@H](CCC4=CC(=O)CC[C@@]43CF)[C@@H]1CCC2=O	111.29%	109.8%	39.44%	116.5%	106.3%	111%	118.37%	106.17%	97.23%	119.9%	105.6%	119.07%	97.19%	105.8%	101.55%	90.07%	112.8%	116.4%	120.5%	100.91%	–
C[C@]12CCC(=O)C(N)=C1C=C[C@@H]1[C@@H]2CC[C@]2(C)C(=O)CC[C@@H]12.Cl	96.3%	89.03%	73.66%	103.4%	105.1%	84.08%	107.69%	72.99%	82.63%	88.16%	89.28%	64.57%	74.41%	82.75%	88.38%	94.19%	52.53%	51.17%	120.27%	112.52%	Activity (RPMI-8226): -18.11%
